Calls of active or inactive are those of the source. The rule behind the calls is not given here.
Key:
BT-20 [1] = assay: Growth inhibition of human BT20 after 3 weeks by soft agar colony formation assay; format: functional, cell-based
Outline: (§1)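 Noble agar: 0.8% bottom layer; cells (1.0 × 10⁵ for MIA-PaCa-2) in medium with compound at various concentrations, mixed into 0.4% top agar. Each concentration in triplicate; 3 weeks at 37 °C, 5% CO₂. Stained with 0.05% nitroblue tetrazolium for 48 h and colonies photographed.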

BT-20 [2] = assay: Antitumor activity against human BT20 cells by trypan blue exclusion assay; format: functional, cell-based
Outline: (§2)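 Tumour cells were grown in DMEM or RPMI with 10% fetal bovine serum and 1 unit/mL penicillin-streptomycin. They were seeded in six-well dishes at 1.0 × 10⁵ cells/mL/well, and compound was added 24 h later over a range of concentrations. After 96 h of exposure, viable cells in duplicate wells were counted by trypan blue exclusion.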

DU-145 [3] = assay: Antitumor activity against AR-negative human DU145 cells by trypan blue exclusion assay; format: functional, cell-based; outline: as §2
[4] = Antitumor activity against human H157 cells by trypan blue exclusion assay; format: functional, cell-based; conditions: NCI-H157; outline: as §2
DLD-1 = assay: Antitumor activity against human DLD1 cells by trypan blue exclusion assay; format: functional, cell-based; outline: as §2
T47D = assay: Antitumor activity against ER-positive human T47D cells by trypan blue exclusion assay; format: functional, cell-based; outline: as §2
MCF7 = assay: Antitumor activity against ER-positive human MCF7 cells by trypan blue exclusion assay; format: functional, cell-based; outline: as §2
PC-3 = assay: Antitumor activity against […] human PC3 cells by trypan blue exclusion assay; format: functional, cell-based; outline: as §2
OVCAR-3 = assay: Antitumor activity against human OVCAR-3 cells by trypan blue exclusion assay; format: functional, cell-based; outline: as §2
SK-OV-3 = assay: Antitumor activity against human SKOV3 cells by trypan blue exclusion assay; format: functional, cell-based; outline: as §2
MIA PaCa-2 [5] = assay: Antitumor activity against human MiaPaCa2 cells by trypan blue exclusion assay; format: functional, cell-based; outline: as §2
[6] = Antitumor activity against human U87 cells by trypan blue exclusion assay; format: functional, cell-based, U-87MG ATCC; conditions: U-87 MG; outline: as §2
A549 = assay: Antitumor activity against human A549 cells by trypan blue exclusion assay; format: functional, cell-based; outline: as §2
[7] = Antitumor activity against human H187 cells by trypan blue exclusion assay; format: functional, cell-based; conditions: NCI-H187; outline: as §2
[8] = Antitumor activity against human N417 cells by trypan blue exclusion assay; format: functional, cell-based; outline: as §2
AGS = assay: Antitumor activity against human AGS cells by trypan blue exclusion assay; format: functional, cell-based; outline: as §2
[9] = Antitumor activity against human RF1 cells by trypan blue exclusion assay; format: functional, cell-based; outline: as §2
[10] = Antitumor activity against human RF48 cells by trypan blue exclusion assay; format: functional, cell-based; outline: as §2
COLO 205 = assay: Antitumor activity against human COLO205 cells by trypan blue exclusion assay; format: functional, cell-based; outline: as §2
HCT-116 = assay: Antitumor activity against human HCT116 cells by trypan blue exclusion assay; format: functional, cell-based; outline: as §2
[11] = Antitumor activity against human multidrug-resistant 2008/17/4 cells by trypan blue exclusion assay; format: functional; outline: as §2
HCT-15 = assay: Antitumor activity against human HCT15 cells by trypan blue exclusion assay; format: functional, cell-based; outline: as §2
SW480 = assay: Antitumor activity against human SW480 cells by trypan blue exclusion assay; format: functional, cell-based; outline: as §2
SK-MEL-28 = assay: Antitumor activity against human SK-MEL-28 cells by trypan blue exclusion assay; format: functional, cell-based; outline: as §2
CCRF-CEM [12] = assay: (§3) Antitumor activity against human CEM cells by trypan blue exclusion assay; format: functional, cell-based; outline: as §2
K562 = assay: Antitumor activity against human K562 cells by trypan blue exclusion assay; format: functional, cell-based; outline: as §2
MOLT-4 = assay: Antitumor activity against human MOLT4 cells by trypan blue exclusion assay; format: functional, cell-based; outline: as §2
[13] = Antitumor activity against human Namalwa cells by trypan blue exclusion assay; format: functional, cell-based; conditions: NAMALVA; outline: as §2
Daudi = assay: Antitumor activity against human Daudi cells by trypan blue exclusion assay; format: functional, cell-based; outline: as §2
Raji = assay: Antitumor activity against human Raji cells by trypan blue exclusion assay; format: functional, cell-based; outline: as §2
[14] = Antitumor activity against human MES-SA cells by trypan blue exclusion assay; format: functional, cell-based; outline: as §2
[15] = Antitumor activity against human multidrug-resistant MES-SA/DX5 cells by trypan blue exclusion assay; format: functional, cell-based; outline: as §2
CCRF-CEM [16] = assay: as §3; format: functional, cell-based; outline: as §2; remark: listed apart in the source
CEM/C2 = assay: Antitumor activity against human multidrug-resistant CEM/C2 cells by trypan blue exclusion assay; format: functional, cell-based; outline: as §2
2008 = assay: Antitumor activity against human 2008 cells by trypan blue exclusion assay; format: functional, cell-based; outline: as §2
DU-145 [17] = assay: Growth inhibition of human DU145 after 3 weeks by soft agar colony formation assay; format: functional, cell-based; outline: as §1
MIA PaCa-2 [18] = assay: Growth inhibition of human MiaPaCa2 cells after 3 weeks by soft agar colony formation assay; format: functional, cell-based; outline: as §1
HUVEC = assay: Cell cycle arrest in HUVEC cells by accumulation at G1 phase by FACS analysis; format: functional, cell-based; conditions: Homo sapiens
Outline: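 HUVEC were exposed to 20 nM compound in medium with 10% fetal bovine serum. At 24 h intervals, cells were fixed, stained with propidium iodide and analysed for DNA content by flow cytometry.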

Mus musculus [19] = assay: Hematotoxicity in CD1 mouse at 100 mg/kg, iv; format: organism-based; design: dose 100 mg/kg, route intravenous; conditions: in vivo
Outline: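 CD-1 mice received 200 µL iv of PBS or drug (10 mg/mL; 100 mg/kg). Bone marrow was taken from femur and tibia 12, 24 or 48 h later. Cells were cultured in duplicate in methylcellulose with stem cell factor 50 ng/mL, IL-3 10 ng/mL, IL-6 10 ng/mL, transferrin 200 µg/mL and erythropoietin 3 units/mL. Total, myeloid and lymphoid colony-forming units were counted after 1 week.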

Rattus norvegicus [20] = assay: Hematotoxicity in rat at 100 mg/kg, iv; format: organism-based; design: dose 100 mg/kg, route intravenous; conditions: in vivo
Outline: (§4)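 Rats were given the water-soluble phosphate form iv in single-dose and repeat-dose (28 daily injections) toxicology studies, with biochemical and cellular analysis.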

Mus musculus [21] = assay: Effect on liver damage in CD1 mouse at 100 mg/kg, iv; format: ADME, organism-based; design: dose 100 mg/kg, route intravenous; conditions: in vivo
Mus musculus [22] = assay: Neurotoxicity in CD1 mouse at 100 mg/kg, iv; format: toxicity, organism-based; design: dose 100 mg/kg, route intravenous; conditions: in vivo
Rattus norvegicus [23] = assay: Effect on liver damage in rat at 100 mg/kg, iv; format: ADME, organism-based; design: dose 100 mg/kg, route intravenous; conditions: in vivo; outline: as §4
Rattus norvegicus [24] = assay: Neurotoxicity in rat at 100 mg/kg, iv; format: toxicity, organism-based; design: dose 100 mg/kg, route intravenous; conditions: in vivo; outline: as §4
BT-20 [25] = assay: Antitumor activity against human BT20 xenografted athymic NCR-nu/nu mouse at 50 mg/kg, ip after 22 days
BT-20 [26] = assay: Antitumor activity against ER-negative human BT20 xenografted athymic NCR-nu/nu mouse at 50 mg/kg, ip every 2 days after 22 days; conditions: route intraperitoneal
BT-20 [27] = assay: Antitumor activity against ER-negative human BT20 xenografted athymic NCR-nu/nu mouse at 25 mg/kg, ip for every 4 days after 22 days; conditions: route intraperitoneal

## COc1cc(OC)c(/C=C/S(=O)(=O)Cc2ccc(OC)c(O)c2)c(OC)c1
BT-20 [1]
  Activity: Dose-dependent effect
BT-20 [2]
  IC50: 10 nM
DU-145 [3]
  IC50: 3 nM
[4]
  IC50: 4 nM
DLD-1
  IC50: 3 nM
T47D
  IC50: 6 nM
MCF7
  IC50: 4 nM
PC-3
  IC50: 8 nM
OVCAR-3
  IC50: 6 nM
SK-OV-3
  IC50: 6 nM
MIA PaCa-2 [5]
  IC50: 4 nM
[6]
  IC50: 7 nM
A549
  IC50: 10 nM
[7]
  IC50: 7 nM
[8]
  IC50: 5 nM
AGS
  IC50: 7 nM
[9]
  IC50: 6 nM
[10]
  IC50: 5 nM
COLO 205
  IC50: 9 nM
HCT-116
  IC50: 9 nM
[11]
  IC50: 4 nM
HCT-15
  IC50: 8 nM
SW480
  IC50: 7 nM
SK-MEL-28
  IC50: 7 nM
CCRF-CEM [12]
  IC50: 9 nM
K562
  IC50: 4 nM
MOLT-4
  IC50: 5 nM
[13]
  IC50: 6 nM
Daudi
  IC50: 7 nM
Raji
  IC50: 4 nM
[14]
  IC50: 6 nM
[15]
  IC50: 5 nM
CCRF-CEM [16]
  IC50: 10 nM
CEM/C2
  IC50: 10 nM
2008
  IC50: 5 nM
DU-145 [17]
  Activity: Dose-dependent effect
MIA PaCa-2 [18]
  Activity: Dose-dependent effect
HUVEC
  Activity: Active

## COc1cc(OC)c(/C=C/S(=O)(=O)Cc2ccc(OC)c(OP(=O)([O-])O)c2)c(OC)c1.[Na+]
BT-20 [1]
  Activity: Dose-dependent effect
BT-20 [2]
  IC50: 5 nM
DU-145 [3]
  IC50: 2.5 nM
[4]
  IC50: 7 nM
DLD-1
  IC50: 7 nM
Mus musculus [19]
  Activity: Non-toxic
Rattus norvegicus [20]
  Activity: Non-toxic
Mus musculus [21]
  Activity: Non-toxic
Mus musculus [22]
  Activity: Non-toxic
Rattus norvegicus [23]
  Activity: Non-toxic
Rattus norvegicus [24]
  Activity: Non-toxic
DU-145 [17]
  Activity: Dose-dependent effect
MIA PaCa-2 [18]
  Activity: Dose-dependent effect
BT-20 [25]
  Activity: Active

## COc1ccc(CS(=O)(=O)/C=C/c2c(OC)cc(OC)cc2OC)cc1
BT-20 [2]
  IC50: 20 nM
DU-145 [3]
  IC50: 25 nM
[4]
  IC50: 30 nM
DLD-1
  IC50: 40 nM
T47D
  IC50: 25 nM
MCF7
  IC50: 3 nM
PC-3
  IC50: 30 nM
OVCAR-3
  IC50: 8 nM
MIA PaCa-2 [5]
  IC50: 8 nM
[6]
  IC50: 40 nM
A549
  IC50: 20 nM
[7]
  IC50: 15 nM
[8]
  IC50: 8 nM
AGS
  IC50: 20 nM
[9]
  IC50: 8 nM
[10]
  IC50: 10 nM
COLO 205
  IC50: 15 nM
HCT-15
  IC50: 20 nM
SK-MEL-28
  IC50: 40 nM
CCRF-CEM [12]
  IC50: 30 nM
MOLT-4
  IC50: 9 nM
[13]
  IC50: 15 nM
Daudi
  IC50: 8 nM
Raji
  IC50: 9 nM
[14]
  IC50: 10 nM
[15]
  IC50: 10 nM
CCRF-CEM [16]
  IC50: 30 nM
CEM/C2
  IC50: 10 nM
HUVEC
  Activity: Active
BT-20 [25]
  Activity: Active
BT-20 [26]
  Activity: 67.5 mm3
BT-20 [27]
  Activity: 74 mm3

From ChEMBL document CHEMBL1140709, “Design, synthesis, and biological evaluation of (E)-styrylbenzylsulfones as novel anticancer agents” (J Med Chem, 2008)
